Activity calls are given as the source filed them. No cut-off for these calls is given here.

This note sets out measurements from ChEMBL document CHEMBL1158497, “Arylpyrrolizines as inhibitors of microsomal prostaglandin E2 synthase-1 (mPGES-1) or as dual inhibitors of mPGES-1 and 5-lipoxygenase (5-LOX)” (J Med Chem, 2009).

The target of assay [1] is T1, Prostaglandin E synthase (Homo sapiens, UniProt O14684).
T1 sequence (O14684 whole entry): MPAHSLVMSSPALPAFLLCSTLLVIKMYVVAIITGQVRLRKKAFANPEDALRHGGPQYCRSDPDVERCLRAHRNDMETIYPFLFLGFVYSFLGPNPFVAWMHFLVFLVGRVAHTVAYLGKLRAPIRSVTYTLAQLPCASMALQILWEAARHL
The experiment in a line: Inhibition of mPGES1 in IL1-beta treated human A549 cell microsomal membrane assessed as residual enzyme activity after 1 min by measuring PGE2 level using RP-HPLC method. The class given is microsomes, Microsome. In short, it runs like this:
(§1)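 Cell-free assay using microsomes from A549 cells as the PGE2 synthase source. Compounds were tested at four concentrations (10 μM, 1 μM, 100 nM, 10 nM; 1 nM where needed) in 0.1% DMSO vehicle. Read-out was PGE2 level as a percentage of vehicle control, n=3-5, with ANOVA and Tukey HSD versus vehicle.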

For assay [2], the target named is T2, Prostaglandin E synthase (Homo sapiens) (UniProt O14684).
T2 sequence (whole entry): T1 sequence (O14684 whole entry)
The experiment in a line: Inhibition of mPGES1 in IL1-beta treated human A549 cell microsomal membrane assessed as residual enzyme activity at 10 uM after 1 min by measuring PGE2 level using RP-HPLC method relative to control. The class given is microsomes. Conditions: Microsome. In outline: as §1

A short description of assay [3]: Inhibition of 5-lipoxygenase in bovine polymorphonuclear leucocytes assessed as formation of LTB4 by HPLC method. The class given is cell-based. As to conditions: Bos taurus.
Assay [4] has as its target T3, Prostaglandin G/H synthase 1 (Ovis aries) (UniProt P05979).
T3 sequence (whole entry): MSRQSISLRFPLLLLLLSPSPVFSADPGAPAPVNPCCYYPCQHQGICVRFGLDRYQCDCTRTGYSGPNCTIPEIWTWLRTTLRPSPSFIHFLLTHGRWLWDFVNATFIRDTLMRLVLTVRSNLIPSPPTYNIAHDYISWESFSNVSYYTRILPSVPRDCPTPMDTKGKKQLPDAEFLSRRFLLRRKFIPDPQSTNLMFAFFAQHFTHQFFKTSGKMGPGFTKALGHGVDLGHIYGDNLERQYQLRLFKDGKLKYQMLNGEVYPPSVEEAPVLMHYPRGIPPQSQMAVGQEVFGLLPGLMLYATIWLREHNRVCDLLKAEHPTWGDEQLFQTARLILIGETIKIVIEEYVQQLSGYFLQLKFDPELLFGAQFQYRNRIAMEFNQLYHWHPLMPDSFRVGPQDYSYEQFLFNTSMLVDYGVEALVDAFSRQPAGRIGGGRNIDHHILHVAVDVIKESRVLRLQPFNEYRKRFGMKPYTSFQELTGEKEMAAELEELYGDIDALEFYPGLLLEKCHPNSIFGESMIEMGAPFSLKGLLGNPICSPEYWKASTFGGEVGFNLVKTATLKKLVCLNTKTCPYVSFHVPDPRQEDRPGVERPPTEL
The experiment in a line: Inhibition of ovine COX1 assessed as residual enzyme activity at 30 uM preincubated for 5 mins by measuring 12-HHT level using HPLC method relative to control. In short, it runs like this: (§2)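 Isolated COX-1 and COX-2 enzymes were each exposed to inhibitor at 30 μM in 0.1% DMSO vehicle. Activity was read as 12-HHT concentration as a percentage of vehicle control, n=3-5, with ANOVA and Tukey HSD versus vehicle.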

Assay [5] deals with T4, Prostaglandin G/H synthase 2 (Homo sapiens) (UniProt P35354).
T4 sequence (whole entry): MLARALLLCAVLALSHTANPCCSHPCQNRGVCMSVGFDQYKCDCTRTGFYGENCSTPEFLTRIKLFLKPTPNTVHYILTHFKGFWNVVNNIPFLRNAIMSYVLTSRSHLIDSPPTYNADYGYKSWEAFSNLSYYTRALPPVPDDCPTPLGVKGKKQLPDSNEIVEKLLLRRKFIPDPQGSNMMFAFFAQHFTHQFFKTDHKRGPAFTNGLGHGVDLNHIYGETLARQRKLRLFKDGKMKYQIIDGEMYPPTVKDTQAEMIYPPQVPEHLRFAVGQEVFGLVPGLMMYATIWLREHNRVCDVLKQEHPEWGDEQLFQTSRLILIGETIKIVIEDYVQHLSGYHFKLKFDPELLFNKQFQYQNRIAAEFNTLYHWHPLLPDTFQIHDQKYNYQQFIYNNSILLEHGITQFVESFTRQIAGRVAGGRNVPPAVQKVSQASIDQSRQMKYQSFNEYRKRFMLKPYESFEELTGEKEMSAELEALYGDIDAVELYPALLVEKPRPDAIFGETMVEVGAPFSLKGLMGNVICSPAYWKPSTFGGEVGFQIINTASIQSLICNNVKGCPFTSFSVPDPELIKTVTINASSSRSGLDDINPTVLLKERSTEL
Nature of the assay: Inhibition of human recombinant COX2 assessed as residual activity at 30 uM preincubated for 5 mins by measuring 12-HHT level using HPLC method relative to control. In short, it runs like this:
as §2

Assay [6] can be described thus: Inhibition of rat mPGES1.
Assay [7] concerns the target T1, Prostaglandin E synthase. The experiment in a line: Inhibition of mPGES1 in IL1-beta treated human A549 cell microsomal membrane assessed as blockade of PGH2 to PGE2 conversion after 1 min. The format is microsomes, Microsome. In short, it runs like this:
as §1

As a reminder, the IC50 is the concentration that inhibits the measured activity by half. Regarding `CC1(C)Cc2c(-c3ccccc3)c(-c3ccc(Cl)cc3)c(Cc3nnn[nH]3)n2C1`, the IC50 at Prostaglandin E synthase [1] came out at 3900 nM; in assay [3] it was 500 nM. Further, the figures for the Activity in assay [2], in assay [4] and in assay [5] were 27.9%, 37.4% and 46.5%, respectively.
For the compound `O=C(O)CCc1c(-c2ccc(Cl)cc2)c(-c2ccccc2)c2n1CCC2`, the IC50 on Prostaglandin E synthase [1] came to 1800 nM; in assay [3], 1900 nM. In addition, the Activity in assay [2] turned out to be 20.8%.
As to `CC1(C)Cc2c(-c3ccccc3)c(-c3ccc(Cl)cc3)c(CC(=O)NS(=O)(=O)c3ccccc3)n2C1`, the IC50 was found to be 4500 nM on Prostaglandin E synthase [1] and 250 nM in assay [3]. The Activity stood at 28.7% in assay [2], 25.8% in assay [4] and 43.4% in assay [5].
`CC1(C)Cc2c(-c3ccccc3)c(-c3ccc(Cl)cc3)c(CC(=O)NS(C)(=O)=O)n2C1`: the Activity in assay [2] came to 63.1%. Also, the IC50 in assay [3] was found to be 230 nM.
The corresponding values for `O=C(O)Cc1c(-c2ccc(Cl)cc2)c(-c2ccccc2)c2n1CCC2` are 65.3% and 1600 nM.
Regarding `Cc1ccc(S(=O)(=O)NC(=O)CCc2c(-c3ccc(Cl)cc3)c(-c3ccccc3)c3n2CC(C)(C)C3)cc1`, on Prostaglandin E synthase [1], the IC50 came out at 2100 nM. Also, the Activity was determined as 23.2% in assay [2] and 29.2% in assay [4]. Moreover, the outcome in assay [5] was inactive.
For the compound `CC1(C)Cc2c(-c3ccccc3)c(-c3ccc([N+](=O)[O-])cc3)c(CC(=O)O)n2C1`, the Activity in assay [2] is 58.8%. In assay [3], the IC50 came out at 1500 nM.
Turning to `CC1(C)Cc2c(-c3ccccc3)c(-c3ccc(Cl)cc3)c(CCC(=O)O)n2C1`, the IC50 on Prostaglandin E synthase [1] worked out at 7200 nM. Further, the Activity in assay [2] is 47.4%; in assay [4] it was 82.9%. Further, the outcome in assay [5] was inactive.
With `CC1(C)Cc2c(-c3ccccc3)c(-c3ccc(C(F)(F)F)cc3)c(CC(=O)O)n2C1`, in assay [2], the Activity stood at 56.1%. In assay [3], the IC50 amounted to 310 nM.
For the compound `Cc1ccc(S(=O)(=O)NC(=O)Cc2c(-c3ccc(Cl)cc3)c(-c3ccccc3)c3n2CC(C)(C)C3)cc1`, the IC50 on Prostaglandin E synthase [1] came out at 4800 nM; in assay [3], 260 nM. Further, the Activity in assay [2] was 32.2%; in assay [4] it was 8.6%; in assay [5] it was 13.6%.
On to `CC(C)c1ccc2c(c1)c(SC(C)(C)C)c(CC(C)(C)C(=O)O)n2Cc1ccc(Cl)cc1`, for which the Activity in assay [2] turned out to be 22.5%; in assay [4], 19.5%; in assay [5], 56.7%. In assay [6], this compound showed an IC50 of 3200 nM.
On to `CC1(C)Cc2c(-c3ccccc3)c(-c3ccc4ccoc4c3)c(CC(=O)O)n2C1`, for which the IC50 at Prostaglandin E synthase [1] was found to be 6200 nM. The values for the Activity in assay [2], in assay [4] and in assay [5] were 42.1%, 94% and 75.8%, respectively.
In the case of `CC1(C)Cc2c(-c3ccccc3)c(-c3ccc(C(C)(C)C)cc3)c(CC(=O)O)n2C1`, in assay [2], the Activity was 53.8%. Also, the IC50 in assay [3] is 180 nM. The outcome in assay [4] and in assay [5] was inactive.
Regarding `CC1(C)Cc2c(-c3ccccc3)c(-c3ccc(Cl)cc3)c(CC(=O)O)n2C1` [LICOFELONE], the values for the IC50 (on Prostaglandin E synthase [1]; in assay [3]; on Prostaglandin E synthase [7]) were 6700 nM, 180 nM and 6000 nM, respectively. For the same compound, the Activity in assay [2] was found to be 44.9%; in assay [4] it was 12.4%; in assay [5], 53.7%.
As for `CCC1(CC)Cc2c(-c3ccccc3)c(-c3ccc(Cl)cc3)c(CC(=O)NS(C)(=O)=O)n2C1`, the IC50 on Prostaglandin E synthase [1] is 5900 nM. For the same compound, the Activity in assay [2] was 38.5%.
